Screening data: PubChem, The Scripps Research Institute Molecular Screening Center
Tn6 DDE FP: DD(E)-Tn6 binding inhibition, primary FP screen; P02675; Fibrin DD(E) TRITC-Tn6 fluorescence polarization displacement; inhibition, % at 8.3 µM; actives 0.21% (n = 370,000); AID 720509;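 active = inhibition above a per-campaign cutoff: mean of compounds within control limits plus 3 SD, cut at about 15% in these data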
Tn7 DDE FP: disrupts Tn7 cyclic peptide binding to fibrin D-Dimer-E complex. inhibition, % at 8.3 µM. FP displacement of FITC-Tn7 peptide from fibrin DD(E); 0% = median of compound wells per plate. P02675. actives 0.13% (n = 370,000);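 active = inhibition above the mean of compounds falling within the control limits plus 3 SD of them, cut at about 14% in these data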
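Measure: % inhibition scaled between sample-field median and high-control FP; Test system: human fibrin DD(E); Quantity: 2 µM final DD(E) protein; Doses: one dose, 8.3 µM nominal; Schedule: compound with protein 10 min, then 3 h after probe, room temperature; Detection: fluorescence polarization; Medium: Tris buffer with calcium and detergent, pH 7.8.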
PLCb3 inh: inhibitors of human phospholipase C beta3. Q01970. Purified PLC-beta3, fluorogenic substrate, fluorescence. inhibition, % at 12.2 µM. actives 0.18% (n = 370,000); in the data active = inhibition above about 11%
ADAM10 inh: ADAM10 inhibition, QFRET primary screen. O14672. recombinant ADAM10, EDANS/DABCYL FRET peptide cleavage, 3 h. inhibition, % at 7 µM. actives 0.62% (n = 370,000). AID 720582;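 active = inhibition above a per-campaign cutoff equal to the mean of compounds falling between control-based bounds plus 3 SD, cut at about 20% in these data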
Target sequence (O14672 214-748 limits assumed): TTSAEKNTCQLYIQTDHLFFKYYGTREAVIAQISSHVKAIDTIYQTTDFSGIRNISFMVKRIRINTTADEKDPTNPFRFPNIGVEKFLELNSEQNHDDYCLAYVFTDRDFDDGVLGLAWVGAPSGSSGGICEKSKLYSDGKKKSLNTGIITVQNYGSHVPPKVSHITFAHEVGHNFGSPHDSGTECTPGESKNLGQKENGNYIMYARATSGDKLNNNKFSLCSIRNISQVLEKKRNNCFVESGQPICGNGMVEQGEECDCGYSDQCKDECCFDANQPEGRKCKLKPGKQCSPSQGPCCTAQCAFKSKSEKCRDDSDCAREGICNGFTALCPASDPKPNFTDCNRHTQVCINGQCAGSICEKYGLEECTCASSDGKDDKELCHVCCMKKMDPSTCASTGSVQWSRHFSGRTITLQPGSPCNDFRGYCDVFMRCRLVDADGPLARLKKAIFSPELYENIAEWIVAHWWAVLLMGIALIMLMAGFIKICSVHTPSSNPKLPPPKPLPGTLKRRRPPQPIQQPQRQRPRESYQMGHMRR
ADAM17 inh: inhibits human ADAM17; recombinant ADAM17, EDANS/DABCYL FRET peptide cleavage; inhibition, % at 6.95 µM; actives 0.83% (n = 370,000); AID 720648;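 active = inhibition above the mean of compounds lying between control limits plus 3 SD, set per campaign, cut at about 8.5% in these data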
PLC-gamma1 inh: PLC-gamma1 (human) inhibition, primary screen; actives 0.84% (n = 370,000); inhibition, % at 12.2 µM; purified PLC-gamma1, fluorogenic substrate, fluorescence; in the data active = inhibition above about 9.5%
ADAM10 confirm: human ADAM10 inhibition, confirmation. shares compounds with ADAM10 inh. ADAM10 QFRET peptide cleavage, EDANS fluorescence. inhibition, % at 6.95 µM. actives 1% (n = 2,100). AID 743208;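 active = inhibition above about 20% chosen separately for each screening run, limit read from the data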
ADAM17 counter: counter-screen for ADAM10 exosite inhibitors: inhibitors of human ADAM17. AID 743214. ADAM17 QFRET peptide cleavage, EDANS fluorescence. shares compounds with ADAM10 inh. actives 0.5% (n = 2,100). inhibition, % at 6.95 µM;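 active = mean triplicate inhibition above the solvent-only control wells' mean plus 3 SD, cut at about 12% in these data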
ADAM10 counter: counter-screen for ADAM17 exosite inhibitors: inhibitors of human ADAM10 | shares compounds with ADAM17 inh | actives 47% (n = 2,900) | inhibition, % at 6.95 µM | recombinant ADAM10, EDANS/DABCYL FRET peptide cleavage, 3 h;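 active = mean inhibition over the triplicate runs exceeds the activity threshold set in the earlier primary screen, cut at about 20% in these data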
ADAM17 confirm: confirmation of inhibitors of human ADAM17. shares compounds with ADAM17 inh. actives 65% (n = 2,900). AID 743257. inhibition, % at 6.95 µM. recombinant ADAM17, EDANS/DABCYL QFRET peptide cleavage;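 active = mean inhibition across replicates above the hit cutoff set in the primary screen, cut at about 8.5% in these data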
Large screens that a line does not name were inactive (follow-up assays come after a bar, where shown). An excerpt weighted towards active compounds, which were near 2.3% of everything screened.

O=C(NC(Cc1c[nH]c2ccccc12)C(=O)Nc1ccc(OC(F)(F)F)cc1)c1cccs1 (centres undefined)	ADAM10 inh 25, ADAM17 inh 12 | ADAM10 confirm inactive | ADAM17 counter inactive | ADAM10 counter 59 | ADAM17 confirm 30
Cc1nn(Cc2c(F)c(F)c(F)c(F)c2F)c(C)c1NC(=O)c1ccc(COc2ccc(Cl)cc2Cl)o1	ADAM10 inh 25, ADAM17 inh 11 | ADAM10 confirm inactive | ADAM17 counter inactive | ADAM10 counter 45 | ADAM17 confirm 19
O=C(CCCOc1ccc(Cl)cc1)N1CCCCC1	none
O=C(NCc1cc(C(F)(F)F)cc(C(F)(F)F)c1)C1CC(c2ccccc2C(F)(F)F)=NO1 (centres undefined)	ADAM10 inh 31, ADAM17 inh 17 | ADAM10 confirm inactive | ADAM17 counter inactive | ADAM10 counter 49 | ADAM17 confirm 25
COc1cccc(Nc2ncccc2C(=O)Nc2ccccc2)c1	ADAM10 inh 29, ADAM17 inh 19 | ADAM10 confirm inactive | ADAM17 counter inactive | ADAM10 counter inactive | ADAM17 confirm inactive
COC(=O)[C@]12C[C@H](CC(=O)NCc3cccc4ccccc34)C(=O)N(Cc3ccco3)C1=C[C@H](C1CCCC1)O[C@@H]2C	ADAM10 inh 22.4, ADAM17 inh 13.9 | ADAM10 confirm inactive | ADAM17 counter inactive | ADAM10 counter 33.8 | ADAM17 confirm 17.2
COc1cccc(NC(=O)c2cccc(S(=O)(=O)N3CCN(Cc4ccccc4)CC3)c2)c1	none
CC(COc1ccc(C(F)(F)F)cc1)CN1CCC(C(O)(c2ccccc2)c2ccccc2)CC1 (centres undefined)	none
CC(=O)c1ccc(N2CCCCC2)c(F)c1	none
Cc1sc2ncnc(N3CCC(C(=O)N(C)CC(=O)Nc4ccc(Cl)c(C(F)(F)F)c4)CC3)c2c1C	ADAM10 inh 23, ADAM17 inh 12 | ADAM10 confirm inactive | ADAM17 counter inactive | ADAM10 counter 48 | ADAM17 confirm 25
N#Cc1cccc(NC(=O)OC2CC3CC2[C@H]2CCCCN2C3)c1 (some centres undefined)	none
O=C(NCc1ccccc1F)C1CCC(CNS(=O)(=O)c2cccc3cccnc23)CC1 (centres undefined)	none
Cc1ccc(-c2cc(-c3ccccc3[N+](=O)[O-])[nH]n2)c(O)c1	none
O=S1(=O)CC2c3ccc(F)cc3CN2CN1CCc1ccccc1 (centres undefined)	none
C=CC[C@H](CC(=O)N(CCO)Cc1ccccc1)C(=O)N[C@H](COC(=O)[C@@H](CC=C)Cc1ccc(F)cc1)Cc1c[nH]c2ccccc12	ADAM10 inh 26.8, ADAM17 inh 14.8 | ADAM10 confirm inactive | ADAM17 counter inactive | ADAM10 counter 41.3 | ADAM17 confirm 23.3
Cc1ccc(Sc2ccc(/C=N/O)cc2[N+](=O)[O-])cc1	ADAM10 inh 26.7, ADAM17 inh 9.7 | ADAM10 confirm inactive | ADAM17 counter inactive | ADAM10 counter 27.2 | ADAM17 confirm 14.8
C#CCNC(=O)C[C@@H]1C[C@@]2(C(=O)OCC)CCCC=C2N(Cc2cccc3ccccc23)C1=O	none
Cc1ccccc1Cn1cc(CN2[C@@H](CC(C)C)COc3cccc(F)c3S2(=O)=O)nn1	none
OC(c1ccc(Cl)c(Cl)c1)c1ncc(-c2ccc(C(F)(F)F)cc2)[nH]1 (centres undefined)	ADAM10 inh 26, ADAM17 inh 9.0 | ADAM10 confirm inactive | ADAM17 counter inactive | ADAM10 counter 30 | ADAM17 confirm 15
COc1cccc(-c2cc3nc(-c4ccco4)cc(N4CCN(C(C)=O)CC4)n3n2)c1	none
COc1ccccc1CNS(=O)(=O)c1cc(-c2cc(C)no2)ccc1C(C)C	ADAM10 inh 31.8, ADAM17 inh 11.0 | ADAM10 confirm inactive | ADAM17 counter inactive | ADAM10 counter inactive | ADAM17 confirm 11.6
Cc1ccc(S(=O)(=O)N(C)c2ccc(OCC(=O)Nc3nc4ccccc4s3)cc2)cc1	ADAM10 inh 29.2, ADAM17 inh 18.5 | ADAM10 confirm inactive | ADAM17 counter inactive | ADAM10 counter 23.3 | ADAM17 confirm 15.7
O=[N+]([O-])c1ccc(S(=O)(=O)Nc2ccc(-c3csc(-c4ccccc4)n3)cc2)cc1	ADAM10 inh 34.4, ADAM17 inh 17.3 | ADAM10 confirm inactive | ADAM17 counter inactive | ADAM10 counter 33.6 | ADAM17 confirm 16.8
CCC(C)[C@@H](C(=O)OC)N(Cc1cn(Cc2ccccc2)nn1)S(=O)(=O)c1ccccc1Br (some centres undefined)	none
O=C(NNC(=O)c1ccc2c(=O)n3c(nc2c1)CCC3)c1ccc(Cl)cc1	none
CN(C(=O)Nc1ccc(Cl)cc1Cl)[C@H]1c2cc(Br)ccc2OC[C@H]1CO	ADAM10 inh 27, ADAM17 inh 15 | ADAM10 confirm inactive | ADAM17 counter inactive | ADAM10 counter 28 | ADAM17 confirm 12
C=CCN1C(=O)[C@@H](CC(=O)NCCCCc2ccccc2)[C@]2(C(=O)OC)CCCCC=C12	none
COc1ccc(-n2c(SCC(=O)NNC(=S)Nc3ccccc3)nc3ccccc3c2=O)cc1	ADAM10 inh 26, ADAM17 inh 12 | ADAM10 confirm inactive | ADAM17 counter inactive | ADAM10 counter inactive | ADAM17 confirm 8.6
COP(=O)(O)C(COCCC(CC(C)C)NC(=O)OCc1ccccc1[N+](=O)[O-])NC(=O)OCc1ccccc1 (centres undefined)	none
COc1ccc(C(C)(C)C)cc1NC(=O)Nc1ccc2c(c1)OCO2	ADAM10 inh 24, ADAM17 inh 10 | ADAM10 confirm inactive | ADAM17 counter inactive | ADAM10 counter 41 | ADAM17 confirm 24
